Assay results taken from PMC7974029 (The Journal of Biological Chemistry, 2021).

Columns and labels:
[1] = molecular target: T1, BfSGBP-B (Bacteroides fluxus, UniProt F3PPH3); assay: ITC of laminarioligosaccharides and MLG oligosaccharides with BfSGBP-B; assay type: binding
T1 sequence (F3PPH3 21-290): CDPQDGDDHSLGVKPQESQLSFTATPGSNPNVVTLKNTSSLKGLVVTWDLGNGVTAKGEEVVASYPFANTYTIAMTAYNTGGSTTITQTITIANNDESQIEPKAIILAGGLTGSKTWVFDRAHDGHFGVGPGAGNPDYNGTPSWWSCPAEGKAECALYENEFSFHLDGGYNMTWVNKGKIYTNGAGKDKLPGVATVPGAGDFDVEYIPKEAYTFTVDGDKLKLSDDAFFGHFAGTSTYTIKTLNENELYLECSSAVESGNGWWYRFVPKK
Summary of the method: (§1)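 Recombinant SGBP from E. coli BL21(DE3) (IMAC, tag cleavage, SEC) at 100 μM in the cell was titrated with 1 mM laminari- or mixed-linkage gluco-oligosaccharide, all in 20 mM HEPES pH 7.0, at 25 °C. One 0.2 μl injection, then 18 × 2 μl at 150 s intervals, stirring 750 rpm. Isotherms were fitted with stoichiometry n fixed at 1.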

[2] = molecular target: T2, BtSGBP-A (Bacteroides thetaiotaomicron, UniProt A0A173VPY3); assay: ITC of laminarioligosaccharides with BtSGBP-A; assay type: binding; conditions: for KD: BtSGBP-A, ITC, value as given in running text
T2 sequence (A0A173VPY3 23-515): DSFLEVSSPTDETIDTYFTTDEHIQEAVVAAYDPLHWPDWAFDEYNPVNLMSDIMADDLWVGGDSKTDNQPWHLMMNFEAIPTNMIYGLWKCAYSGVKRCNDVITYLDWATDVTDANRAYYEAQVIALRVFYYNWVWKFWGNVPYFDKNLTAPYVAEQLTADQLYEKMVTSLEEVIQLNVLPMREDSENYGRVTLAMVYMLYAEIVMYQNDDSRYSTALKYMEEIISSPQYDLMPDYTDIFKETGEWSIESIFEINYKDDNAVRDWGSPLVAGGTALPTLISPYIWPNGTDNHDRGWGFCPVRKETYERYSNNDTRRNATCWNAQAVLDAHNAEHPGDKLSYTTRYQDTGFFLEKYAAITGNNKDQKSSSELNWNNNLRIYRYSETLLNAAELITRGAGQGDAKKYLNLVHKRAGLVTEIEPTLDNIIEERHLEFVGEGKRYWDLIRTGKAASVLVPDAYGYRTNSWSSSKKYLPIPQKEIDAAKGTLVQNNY
Summary of the method: as §1

[3] = system: CBML-middle domain of BtSGBP; assay: Affinity gel electrophoresis, BtSGBP-B CBML-middle domain; assay type: binding, Bacteroides thetaiotaomicron; conditions: 0.1% (w/v) polysaccharide in native gel
Summary of the method: (§2)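 Native PAGE with 10% (w/v) acrylamide cast with 0.1% (w/v) polysaccharide, or water for the control gel. 6.0 μg recombinant SGBP domain (His₆-tagged, E. coli BL21(DE3), Ni-IMAC, tag removed, size-exclusion purified) and 5.0 μg BSA reference were loaded. Gels were run nondenaturing at 80 V, 3 h, room temperature, and stained with Coomassie Brilliant Blue.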

[4] = system: CBML-middle of BuSGBP-B; assay: Affinity gel electrophoresis, BuSGBP-B CBML-middle domain; assay type: binding, Bacteroides uniformis; conditions: 0.1% (w/v) polysaccharide in native gel
Summary of the method: as §2

[5] = molecular target: T1, BfSGBP-B; conditions: BfSGBP-B full length; cited from earlier work
[6] = system: BuSGBP-B; conditions: BuSGBP-B full length; cited from earlier work
[7] = system: BuSGBP-A; conditions: cited from earlier work
[8] = system: CBML-distal of BuSGBP-B; assay: Affinity gel electrophoresis, BuSGBP-B CBML-distal domain; assay type: binding, Bacteroides uniformis; conditions: 0.1% (w/v) polysaccharide in native gel
Summary of the method: as §2

For `OC[C@H]1O[C@@H](O[C@H]2[C@H](O)[C@@H](O)[C@H](O[C@H]3[C@H](O)[C@@H](CO)OC(O)[C@@H]3O)O[C@@H]2CO)[C@H](O)[C@@H](O)[C@@H]1O` (stereo partly drawn) [G4G3G], the “binding to BfSGBP-B by ITC (in words)” value [1] was “binding”.

In the case of `OC[C@H]1O[C@@H](O[C@H]2[C@H](O)[C@@H](O)[C@H](O[C@H]3[C@H](O)[C@@H](O)[C@H](O[C@H]4[C@H](O)[C@@H](CO)OC(O)[C@@H]4O)O[C@@H]3CO)O[C@@H]2CO)[C@H](O)[C@@H](O)[C@@H]1O` (stereo partly drawn) [G4G4G3G], the “binding to BfSGBP-B by ITC (in words)” value [1] is reported as “binding”.

Work on `OC[C@H]1O[C@@H](O[C@@H]2[C@@H](O)[C@H](O[C@@H]3[C@@H](O)[C@H](O[C@@H]4[C@@H](O)[C@H](O[C@@H]5[C@@H](O)[C@H](O[C@H]6[C@H](O)[C@@H](CO)OC(O)[C@@H]6O)O[C@H](CO)[C@H]5O)O[C@H](CO)[C@H]4O)O[C@H](CO)[C@H]3O)O[C@H](CO)[C@H]2O)[C@H](O)[C@@H](O)[C@@H]1O` (stereo partly drawn) [Laminarihexaose] yielded a Kd [2] of 26 µM.

Work on `OC[C@H]1O[C@@H](O[C@@H]2[C@@H](O)[C@H](O[C@@H]3[C@@H](O)[C@H](O[C@@H]4[C@@H](O)[C@H](O[C@H]5[C@H](O)[C@@H](CO)OC(O)[C@@H]5O)O[C@H](CO)[C@H]4O)O[C@H](CO)[C@H]3O)O[C@H](CO)[C@H]2O)[C@H](O)[C@@H](O)[C@@H]1O` (stereo partly drawn) [Laminaripentaose] yielded a Kd [2] of 210 µM.

For `OC[C@H]1O[C@@H](O[C@@H]2[C@@H](O)[C@H](O[C@@H]3[C@@H](O)[C@H](O[C@H]4[C@H](O)[C@@H](CO)OC(O)[C@@H]4O)O[C@H](CO)[C@H]3O)O[C@H](CO)[C@H]2O)[C@H](O)[C@@H](O)[C@@H]1O` (stereo partly drawn) [Laminaritetraose], the KD [2] was “too weak to be quantified”.

For `OC[C@H]1O[C@@H](O[C@@H]2[C@@H](O)[C@H](O[C@H]3[C@H](O)[C@@H](CO)OC(O)[C@@H]3O)O[C@H](CO)[C@H]2O)[C@H](O)[C@@H](O)[C@@H]1O` (stereo partly drawn) [Laminaritriose], the KD [2] was “too weak to be quantified”.

For “mixed-linkage β(1,3)/β(1,4)-glucan [MLG]”, the “binding by affinity gel electrophoresis (AGE)” value (from here on “binding … (AGE)”) [3] is given as “cannot bind”, the “binding … (AGE)” value [4] is given as “exclusively responsible for the binding” and the polysaccharide binding [5] is given as “bind”. For the same compound, the polysaccharide binding [6] was “bind”.

In the case of β(1,3)-glucan, the “binding … (AGE)” value [4] is listed as “bind”, the polysaccharide binding [5] is listed as “bind” and the polysaccharide binding [7] is listed as “does not display binding”. The polysaccharide binding [6] was “bind” and the “binding … (AGE)” value [8] was “bind”.
